Reference: ChEMBL document CHEMBL1155944 (J Med Chem, 2008)

Assays:
[1] = target: Gamma-aminobutyric acid receptor subunit alpha-3 (Rattus norvegicus, UniProt P18508+P20236+P63079); assay: Agonist activity at rat recombinant GABAA alpha-3-beta-3-gamma-2 receptor expressed in HEK293 cells assessed as normalization of GABA-induced current by whole cell patch-clamp technique; assay type: functional, cell-based
In short: (§1)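 HEK293 cells transiently co-transfected (calcium phosphate) with rat αi, β3 and γ2S cDNAs plus EGFP marker; recorded 2 days later by whole-cell patch clamp in HEPES saline pH 7.35.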

[2] = target: Gamma-aminobutyric acid receptor subunit alpha-4 (Rattus norvegicus, UniProt P18508+P28471+P63079); assay: Agonist activity at rat recombinant GABAA alpha-4-beta-3-gamma-2 receptor expressed in HEK293 cells assessed as normalization of GABA-induced current by whole cell patch-clamp technique; assay type: functional, cell-based; in short: as §1
[3] = target: GABA A receptor alpha-5/beta-3/gamma-2 (Rattus norvegicus, UniProt P18508+P19969+P63079); assay: Agonist activity at rat recombinant GABAA alpha-5-beta-3-gamma-2 receptor expressed in HEK293 cells assessed as normalization of GABA-induced current by whole cell patch-clamp technique; assay type: functional, cell-based; in short: as §1
[4] = target: Gamma-aminobutyric acid receptor subunit alpha-6 (Rattus norvegicus, UniProt P18508+P30191+P63079); assay: Agonist activity at rat recombinant GABAA alpha-6-beta-3-gamma-2 receptor expressed in HEK293 cells assessed as normalization of GABA-induced current by whole cell patch-clamp technique; assay type: functional, cell-based
In short: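 HEK293 cells transiently transfected by calcium phosphate with rat α6 (2 μg), β3 (0.4 μg) and γ2S (0.3 μg) cDNAs plus 1 μg EGFP vector per plate. Whole-cell patch clamp was done 2 days later on EGFP-positive cells in HEPES saline at pH 7.35. Compound was applied alone by fast perfusion at 1, 10, 100 and 1000 μM.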

[5] = target: Gamma-aminobutyric acid receptor subunit alpha-6 (Rattus norvegicus) (UniProt P30191); assay: Displacement of [3H]Muscimol from GABAAalpha6 receptor in Sprague-Dawley rat brain cerebellum membrane at 1 mM; assay type: tissue-based
In short: (§2)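 Well-washed membranes from adult male Sprague-Dawley rat cortex or cerebellum (50–200 μg protein). Incubated 60 min on ice in 50 mM Tris/citrate, pH 7.3, with 6 nM [3H]muscimol and test compound. […] Filtered and counted by scintillation. IC50 and pseudo-Hill coefficient obtained by nonlinear regression.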

Rattus norvegicus [6] = organism: Rattus norvegicus; assay: Displacement of [3H]Muscimol from GABAA alpha-1-alpha-5 receptor in Sprague-Dawley rat brain cortex membrane at 100 uM; in short: as §2
Rattus norvegicus [7] = organism: Rattus norvegicus; assay: Displacement of [3H]Muscimol from GABAA alpha-1-alpha-5 receptor in Sprague-Dawley rat brain cortex membrane at 1 mM; in short: as §2
[8] = target: Gamma-aminobutyric acid receptor subunit alpha-6 (Rattus norvegicus) (UniProt P30191); assay: Displacement of [3H]Muscimol from GABAAalpha6 receptor in Sprague-Dawley rat brain cerebellum membrane at 100 uM; assay type: tissue-based; in short: as §2
[9] = (§3) Displacement of [3H]Muscimol from GABAA alpha-1-alpha-5 receptor in Sprague-Dawley rat brain cortex membrane; in short: as §2
Rattus norvegicus [10] = organism: Rattus norvegicus; assay: as §3; in short: as §2
[11] = target: Gamma-aminobutyric acid receptor subunit alpha-6 (Rattus norvegicus) (UniProt P30191); assay: (§4) Displacement of [3H]Muscimol from GABAAalpha6 receptor in Sprague-Dawley rat brain cerebellum membrane; assay type: tissue-based; in short: as §2
[12] = target: Gamma-aminobutyric acid receptor subunit alpha-6 (Rattus norvegicus, UniProt P30191); assay: as §4; assay type: tissue-based; in short: as §2
[13] = target: Gamma-aminobutyric acid receptor subunit alpha-6 (Rattus norvegicus) (UniProt P30191); assay: Intrinsic activity at recombinant rat GABAA alpha-6-beta-3-gamma-2 receptor expressed in HEK293 cells assessed as induction of current at 1 mM by whole-cell patch-clamp technique relative to GABA; assay type: cell-based
In short: (§5)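 Rat αiβ3γ2S receptors transiently expressed in HEK293 cells, with EGFP marking transfected cells, recorded 2 days after transfection. Whole-cell patch clamp in HEPES saline, pH 7.35. Drug applied alone at 1, 10, 100 and 1000 μM. […] Data from at least four cells.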

[14] = target: GABA A receptor alpha-5/beta-3/gamma-2 (Rattus norvegicus) (UniProt P18508+P19969+P63079); assay: Intrinsic activity at recombinant rat GABAA alpha-5-beta-3-gamma-2 receptor expressed in HEK293 cells assessed as induction of current at 1 mM by whole-cell patch-clamp technique relative to GABA; assay type: cell-based; in short: as §5
[15] = target: Gamma-aminobutyric acid receptor subunit alpha-4 (Rattus norvegicus) (UniProt P28471); assay: Intrinsic activity at recombinant rat GABAA alpha-4-beta-3-gamma-2 receptor expressed in HEK293 cells assessed as induction of current at 1 mM by whole-cell patch-clamp technique relative to GABA; assay type: cell-based; in short: as §5
[16] = target: GABA-A receptor; alpha-1/beta-2/gamma-2 (Rattus norvegicus) (UniProt P18508+P62813+P63138); assay: Intrinsic activity at recombinant rat GABAA alpha-1-beta-3-gamma-2 receptor expressed in HEK293 cells assessed as induction of current at 1 mM by whole-cell patch-clamp technique relative to GABA; assay type: cell-based; in short: as §5
[17] = target: T1, GABA A receptor alpha-2/beta-2/gamma-2 (Rattus norvegicus) (UniProt P18508+P23576+P63138); assay: Intrinsic activity at recombinant rat GABAA alpha-2-beta-3-gamma-2 receptor expressed in HEK293 cells assessed as induction of current at 1 mM by whole-cell patch-clamp technique relative to GABA; assay type: cell-based; in short: as §5
[18] = target: Gamma-aminobutyric acid receptor subunit alpha-3 (Rattus norvegicus) (UniProt P20236); assay: Intrinsic activity at recombinant rat GABAA alpha-3-beta-3-gamma-2 receptor expressed in HEK293 cells assessed as induction of current at 1 mM by whole-cell patch-clamp technique relative to GABA; assay type: cell-based; in short: as §5
[19] = target: T2, Gamma-aminobutyric acid receptor subunit alpha-1 (Rattus norvegicus, UniProt P62813+P63138); assay: Agonist activity at rat wild type GABAA alpha-1-beta-2 receptor expressed in Xenopus laevis oocytes at -60 mV by Two-Electrode voltage clamp method; assay type: functional, cell-based, Oocyte
[20] = Agonist activity at rat GABAA alpha-1F64C-beta-2 receptor mutant expressed in Xenopus laevis oocytes at -60 mV by Two-Electrode voltage clamp method; assay type: functional, cell-based; conditions: Oocyte
[21] = Agonist activity at rat GABAA alpha-1S68C-beta-2 receptor mutant expressed in Xenopus laevis oocytes at -60 mV by Two-Electrode voltage clamp method; assay type: functional, cell-based; conditions: Oocyte
[22] = target: Gamma-aminobutyric acid receptor subunit alpha-1 (Rattus norvegicus) (UniProt P62813); assay: Agonist activity at rat wild type GABAA alpha-1-beta-2 receptor expressed in Xenopus laevis oocytes at -60 mV at 30 mM by Two-Electrode voltage clamp method; assay type: functional, cell-based; conditions: Oocyte
In short: (§6)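 Rat α1β2 receptors (wt or cysteine mutant) expressed in Xenopus oocytes. Two-electrode voltage clamp at −60 mV, room temperature, Ca2+-free frog Ringer, pH 7.5. Increasing test concentrations applied alone. Currents normalized to the maximal GABA-induced current. Some dose-response curves had only two trials.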

[23] = Agonist activity at rat GABAA alpha-1F64C-beta-2 receptor mutant expressed in Xenopus laevis oocytes at -60 mV at 30 mM by Two-Electrode voltage clamp method; assay type: functional, Oocyte; in short: as §6
[24] = Agonist activity at rat GABAA alpha-1S68C-beta-2 receptor mutant expressed in Xenopus laevis oocytes at -60 mV at 30 mM by Two-Electrode voltage clamp method; assay type: functional, Oocyte; in short: as §6
[25] = target: T2, Gamma-aminobutyric acid receptor subunit alpha-1; assay: Agonist activity at rat wild type GABAA alpha-1-beta-2 receptor expressed in Xenopus laevis oocytes as inhibition of GABA-induced current at -60 mV by Two-Electrode voltage clamp method in presence of picrotoxinin; assay type: functional, cell-based, Oocyte
[26] = Agonist activity at rat GABAA alpha-1F64C-beta-2 receptor mutant expressed in Xenopus laevis oocytes assessed as inhibition of GABA-induced current at -60 mV by Two-Electrode voltage clamp method in presence of picrotoxinin; assay type: functional, cell-based; conditions: Oocyte
[27] = Agonist activity at rat GABAA alpha-1S68C-beta-2 receptor mutant expressed in Xenopus laevis oocytes as inhibition of GABA-induced current at -60 mV by Two-Electrode voltage clamp method in presence of picrotoxinin; assay type: functional, cell-based; conditions: Oocyte
[28] = target: Gamma-aminobutyric acid receptor subunit alpha-1 (Rattus norvegicus) (UniProt P62813); assay: Agonist activity at rat wild type GABAA alpha-1-beta-2 receptor expressed in Xenopus laevis oocytes as inhibition of GABA-induced current at -60 mV at 1 mM by Two-Electrode voltage clamp method; assay type: functional, cell-based; set-up: scale not given: the % may be the effect or the level left; conditions: Oocyte
In short: (§7)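 Xenopus oocytes injected with rat α1 (wt or cysteine mutant) plus β2 mRNA, kept 2–10 days at 17 °C. Two-electrode voltage clamp at −60 mV, room temperature, Ca2+-free frog Ringer, pH 7.5.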

[29] = Agonist activity at rat GABAA alpha-1F64C-beta-2 receptor mutant expressed in Xenopus laevis oocytes assessed as inhibition of GABA-induced current at -60 mV at 1 mM by Two-Electrode voltage clamp method; assay type: functional, Oocyte; set-up: scale not given: the % may be the effect or the level left; in short: as §7
[30] = Agonist activity at rat GABAA alpha-1S68C-beta-2 receptor mutant expressed in Xenopus laevis oocytes as inhibition of GABA-induced current at -60 mV at 1 mM by Two-Electrode voltage clamp method; assay type: functional, Oocyte; set-up: scale not given: the % may be the effect or the level left; in short: as §7
[31] = target: Gamma-aminobutyric acid receptor subunit alpha-1 (Rattus norvegicus) (UniProt P62813); assay: Agonist activity at rat wild type GABAA alpha-1-beta-2 receptor expressed in Xenopus laevis oocytes assessed as inhibition of drug-induced current at -60 mV at 10 mM in presence of 100 uM picrotoxinin by Two-Electrode voltage clamp method; assay type: functional, cell-based; set-up: scale not given: the % may be the effect or the level left; conditions: Oocyte
In short: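 Oocytes expressing rat α1β2, two-electrode voltage clamp at −60 mV. Several 10 mM test pulses applied, then washout. 100 μM picrotoxinin applied, immediately followed by co-application of 10 mM drug plus 100 μM picrotoxinin, and the current recorded.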

[32] = Agonist activity at rat GABAA alpha-1F64C-beta-2 receptor mutant expressed in Xenopus laevis oocytes assessed as reduction of GABA-induced current at -60 mV at 10 mM by Two-Electrode voltage clamp method in presence of 10 uM 2-sulfonatoethyl methanethiosulfonate; assay type: functional, Oocyte; set-up: scale not given: the % may be the effect or the level left
[33] = Agonist activity at rat GABAA alpha-1S68C-beta-2 receptor mutant expressed in Xenopus laevis oocytes assessed as reduction of GABA-induced current at -60 mV at 10 mM by Two-Electrode voltage clamp method in presence of 450 uM 2-sulfonatoethyl methanethiosulfonate; assay type: functional, Oocyte; set-up: scale not given: the % may be the effect or the level left
[34] = Agonist activity at rat GABAA alpha-1R66C-beta-2 receptor mutant expressed in Xenopus laevis oocytes assessed as inhibition of GABA-induced current at -60 mV at 10 mM in presence of 2 mM 2-sulfonatoethyl methanethiosulfonate by Two-Electrode voltage clamp method; assay type: functional, Oocyte; set-up: scale not given: the % may be the effect or the level left
[35] = Agonist activity at rat GABAA alpha-1R66C-beta-2 receptor mutant expressed in Xenopus laevis oocytes assessed as reduction of GABA-induced current at -60 mV at 30 mM by Two-Electrode voltage clamp method in presence of 5.5 mM GABA; assay type: functional, Oocyte; set-up: scale not given: the % may be the effect or the level left
In short: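 α1R66Cβ2 oocytes, two-electrode voltage clamp at −60 mV. […] Then 10 mM MTSES (12 s) and 10 mM DTT (20 s) were applied. Reaction rate fitted monoexponentially against cumulative application time.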

[36] = target: T1, GABA A receptor alpha-2/beta-2/gamma-2 (Rattus norvegicus); assay: Antagonist activity at recombinant rat GABAA alpha-2-beta-3-gamma-2 receptor expressed in HEK293 cells assessed as inhibition of GABA-induced current at 1 uM by whole-cell patch-clamp technique; assay type: functional, cell-based; set-up: scale not given: the % may be the effect or the level left
In short: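 HEK293 cells transiently transfected by calcium phosphate with rat αi, β3, γ2S and EGFP cDNAs, recorded 2 days later. Whole-cell patch clamp in HEPES saline, pH 7.35. […] Response expressed relative to the GABA-alone current. Data from at least four cells.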

Chain of Gamma-aminobutyric acid receptor subunit alpha-1 (Rattus norvegicus) (P62813 whole entry): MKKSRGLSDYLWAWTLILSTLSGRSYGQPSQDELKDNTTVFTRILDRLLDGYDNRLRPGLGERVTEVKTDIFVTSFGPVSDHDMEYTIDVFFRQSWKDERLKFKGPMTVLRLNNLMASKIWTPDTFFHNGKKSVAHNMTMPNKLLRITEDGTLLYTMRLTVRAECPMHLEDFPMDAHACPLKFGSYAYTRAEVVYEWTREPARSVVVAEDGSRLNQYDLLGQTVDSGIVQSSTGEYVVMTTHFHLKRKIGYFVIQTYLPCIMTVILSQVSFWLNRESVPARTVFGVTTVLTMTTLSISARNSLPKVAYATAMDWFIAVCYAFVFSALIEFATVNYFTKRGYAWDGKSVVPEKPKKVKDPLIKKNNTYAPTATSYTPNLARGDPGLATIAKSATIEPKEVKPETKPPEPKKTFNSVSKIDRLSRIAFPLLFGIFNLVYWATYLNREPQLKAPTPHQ
Chain of Gamma-aminobutyric acid receptor subunit alpha-6 (Rattus norvegicus) (P30191 whole entry): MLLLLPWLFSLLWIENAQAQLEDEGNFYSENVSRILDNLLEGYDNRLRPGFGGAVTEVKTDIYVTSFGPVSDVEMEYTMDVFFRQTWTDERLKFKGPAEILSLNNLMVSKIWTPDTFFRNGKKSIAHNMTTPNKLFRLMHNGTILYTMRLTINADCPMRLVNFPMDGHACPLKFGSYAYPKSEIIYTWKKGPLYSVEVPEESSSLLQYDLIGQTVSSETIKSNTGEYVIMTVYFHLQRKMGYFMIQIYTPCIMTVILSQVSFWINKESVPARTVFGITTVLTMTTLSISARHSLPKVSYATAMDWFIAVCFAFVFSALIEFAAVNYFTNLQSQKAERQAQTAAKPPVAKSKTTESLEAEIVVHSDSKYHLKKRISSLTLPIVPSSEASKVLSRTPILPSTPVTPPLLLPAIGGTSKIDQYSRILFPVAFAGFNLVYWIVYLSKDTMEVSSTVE
Chain of Gamma-aminobutyric acid receptor subunit alpha-3 (Rattus norvegicus) (P20236 whole entry): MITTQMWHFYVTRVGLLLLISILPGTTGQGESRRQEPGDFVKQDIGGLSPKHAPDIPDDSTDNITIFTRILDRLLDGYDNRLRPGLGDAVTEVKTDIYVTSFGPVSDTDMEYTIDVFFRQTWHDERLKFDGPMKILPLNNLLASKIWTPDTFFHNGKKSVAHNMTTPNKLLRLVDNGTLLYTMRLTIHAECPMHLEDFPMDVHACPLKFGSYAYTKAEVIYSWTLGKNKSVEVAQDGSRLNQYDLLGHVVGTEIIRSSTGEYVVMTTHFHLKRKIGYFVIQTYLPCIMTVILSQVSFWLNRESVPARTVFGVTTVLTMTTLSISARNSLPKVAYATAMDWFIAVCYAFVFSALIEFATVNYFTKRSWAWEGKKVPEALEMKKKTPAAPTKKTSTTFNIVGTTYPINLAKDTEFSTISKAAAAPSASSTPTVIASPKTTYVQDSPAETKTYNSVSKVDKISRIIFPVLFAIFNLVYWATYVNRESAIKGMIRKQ
T2 sequence (P62813 whole entry, one chain of several): as the sequence (P62813 whole entry) above
Chain of Gamma-aminobutyric acid receptor subunit alpha-6 (Rattus norvegicus, UniProt P30191) (P30191 whole entry): as the sequence (P30191 whole entry) above
Chain of Gamma-aminobutyric acid receptor subunit alpha-4 (P28471 whole entry, one chain of several): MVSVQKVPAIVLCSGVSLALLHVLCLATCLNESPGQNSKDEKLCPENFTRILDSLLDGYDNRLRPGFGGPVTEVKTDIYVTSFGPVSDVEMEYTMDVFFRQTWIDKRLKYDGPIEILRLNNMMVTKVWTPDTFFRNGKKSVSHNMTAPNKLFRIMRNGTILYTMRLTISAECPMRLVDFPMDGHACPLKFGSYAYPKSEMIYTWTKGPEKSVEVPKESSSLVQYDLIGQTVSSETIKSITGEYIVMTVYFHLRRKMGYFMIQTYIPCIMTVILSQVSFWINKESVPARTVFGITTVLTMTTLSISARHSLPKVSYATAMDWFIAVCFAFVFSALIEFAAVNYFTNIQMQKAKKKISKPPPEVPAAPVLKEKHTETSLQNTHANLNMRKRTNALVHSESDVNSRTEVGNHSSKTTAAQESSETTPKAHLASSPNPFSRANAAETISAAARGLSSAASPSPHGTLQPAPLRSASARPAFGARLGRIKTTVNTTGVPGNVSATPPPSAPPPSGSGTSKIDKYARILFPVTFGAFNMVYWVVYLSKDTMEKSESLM
Chain of Gamma-aminobutyric acid receptor subunit alpha-4 (Rattus norvegicus) (P28471 whole entry): as the sequence (P28471 whole entry, one chain of several) above
Chain of Gamma-aminobutyric acid receptor subunit alpha-3 (P20236 whole entry, one chain of several): as the sequence (P20236 whole entry) above
Chain of Gamma-aminobutyric acid receptor subunit alpha-6 (Rattus norvegicus, UniProt P18508+P30191+P63079) (P30191 whole entry, the tested form may be a part, one chain of several): as the sequence (P30191 whole entry) above
Chain of GABA A receptor alpha-5/beta-3/gamma-2 (P18508 whole entry): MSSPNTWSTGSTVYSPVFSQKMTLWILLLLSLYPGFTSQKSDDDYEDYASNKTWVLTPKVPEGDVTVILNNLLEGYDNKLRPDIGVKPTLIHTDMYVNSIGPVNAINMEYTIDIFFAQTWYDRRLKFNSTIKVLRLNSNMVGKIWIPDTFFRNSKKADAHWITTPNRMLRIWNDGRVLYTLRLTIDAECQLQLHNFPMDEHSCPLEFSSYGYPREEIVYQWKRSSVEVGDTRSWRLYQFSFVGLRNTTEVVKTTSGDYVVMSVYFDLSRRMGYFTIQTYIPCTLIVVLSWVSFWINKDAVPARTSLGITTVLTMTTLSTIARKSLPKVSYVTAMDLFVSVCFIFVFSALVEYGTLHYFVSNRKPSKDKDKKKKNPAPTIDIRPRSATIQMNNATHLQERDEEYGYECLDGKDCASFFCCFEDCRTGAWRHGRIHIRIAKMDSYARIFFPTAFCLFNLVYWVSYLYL
Chain of GABA A receptor alpha-5/beta-3/gamma-2 (P19969 whole entry): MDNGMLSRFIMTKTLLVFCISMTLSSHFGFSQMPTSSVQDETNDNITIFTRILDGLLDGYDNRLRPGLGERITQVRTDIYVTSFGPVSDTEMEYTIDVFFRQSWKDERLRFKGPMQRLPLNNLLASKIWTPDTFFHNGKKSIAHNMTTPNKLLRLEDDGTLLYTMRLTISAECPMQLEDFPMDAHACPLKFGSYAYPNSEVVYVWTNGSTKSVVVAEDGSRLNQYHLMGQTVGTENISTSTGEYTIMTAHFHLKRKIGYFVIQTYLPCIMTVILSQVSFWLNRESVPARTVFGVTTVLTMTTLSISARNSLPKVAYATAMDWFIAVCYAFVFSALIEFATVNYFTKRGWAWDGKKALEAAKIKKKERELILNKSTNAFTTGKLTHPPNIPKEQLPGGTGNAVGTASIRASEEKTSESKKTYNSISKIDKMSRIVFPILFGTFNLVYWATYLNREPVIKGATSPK
Chain of GABA A receptor alpha-5/beta-3/gamma-2 (P63079 whole entry): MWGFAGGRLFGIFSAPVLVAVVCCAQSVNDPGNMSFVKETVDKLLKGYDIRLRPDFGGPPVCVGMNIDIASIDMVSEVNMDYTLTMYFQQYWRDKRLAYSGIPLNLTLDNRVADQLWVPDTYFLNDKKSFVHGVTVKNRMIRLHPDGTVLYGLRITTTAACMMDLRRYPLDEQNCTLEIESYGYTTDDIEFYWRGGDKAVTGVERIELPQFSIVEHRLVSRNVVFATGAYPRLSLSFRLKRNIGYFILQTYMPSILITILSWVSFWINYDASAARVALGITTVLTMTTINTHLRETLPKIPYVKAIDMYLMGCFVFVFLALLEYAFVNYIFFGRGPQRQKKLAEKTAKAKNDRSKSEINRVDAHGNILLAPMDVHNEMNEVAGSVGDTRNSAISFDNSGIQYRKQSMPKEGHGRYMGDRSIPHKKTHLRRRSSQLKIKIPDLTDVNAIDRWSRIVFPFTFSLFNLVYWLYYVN

NCc1nnc(O)o1
EC50 [1]: 2300 µM
EC50 [2]: 128 µM
EC50 [3]: 137 µM
EC50 [4]: 30 µM
inhibition [5]: 102%
inhibition (Rattus norvegicus [6]): 99%
inhibition (Rattus norvegicus [7]): 104%
inhibition [8]: 97%
IC50 [9]: 1.4 µM
logIC50 (Rattus norvegicus [10]): 0.139
logIC50 [11]: 0.048
IC50 [12]: 1.1 µM
Activity [13]: 1.03
Activity [14]: 0.95
Activity [15]: 0.97
Activity [16]: 0.93
Activity [17]: 0.88
Activity [18]: 0.59

Cl.Sc1nnc(C2CCNCC2)o1
EC50 [19]: 9500 µM
EC50 [20]: 5500 µM
EC50 [21]: 10000 µM
Activity [22]: 20%
Activity [23]: 60%
Activity [24]: 17%
IC50 [25]: 59 µM
IC50 [26]: 56 µM
IC50 [27]: 46 µM
Activity [28]: 6.8%
Activity [29]: 9%
Activity [30]: 3%
Activity [31]: 80%
Activity [32]: 47%
Activity [33]: 40%
Activity [34]: 77%
Activity [35]: 68%
inhibition [5]: 91%
inhibition (Rattus norvegicus [6]): 68%
inhibition (Rattus norvegicus [7]): 94%
inhibition [8]: 64%
logIC50 (Rattus norvegicus [10]): 1.67
logIC50 [11]: 1.82
IC50 [12]: 66 µM
Activity [14]: 48%
Activity [17]: 23%
Activity [18]: 13%
Activity [36]: 39%
